In ChEMBL document CHEMBL4145633, “Linfuranones B and C, Furanone-Containing Polyketides from a Plant-Associated Sphaerimonospora mesophila” (2018):
Calls of active or inactive are those of the source. The rule behind the calls is not given here.

Key:
[1] = Induction of preadipocyte differentiation into matured adipocyte in mouse ST-13 cells at 20 uM incubated for 2 to 8 days followed by compound wash out measured on day 12 by oil red O staining based phase contrast microscopy relative to control; format: functional
Procedure, shortened: (§1)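 Mouse ST-13 preadipocytes were seeded on day 1 at 1 × 10^4 cells/mL in DME/F-12 with 10% FBS and penicillin/streptomycin, at 37 °C under 5% CO2. Medium containing compound, or 20 nM rosiglitazone as positive control, was renewed on days 2, 5 and 8. On day 12 cells were formalin-fixed, rinsed in 60% 2-propanol, stained with 0.24% Oil Red O and imaged by phase-contrast microscopy at 100×.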

[2] = Induction of preadipocyte differentiation into matured adipocyte in mouse ST-13 cells at 40 uM incubated for 2 to 8 days followed by compound wash out measured on day 12 by oil red O staining based phase contrast microscopy relative to control; format: functional; procedure, shortened: as §1
Escherichia coli = experiment: Antibacterial activity against Escherichia coli at 25 ug/ml; format: functional, organism-based
Micrococcus luteus = experiment: Antibacterial activity against Micrococcus luteus at 25 ug/ml; format: functional, organism-based
Candida albicans = experiment: […] activity against Candida albicans at 25 ug/ml; format: functional, organism-based

Row | Compound | Activity [1] [%] | Activity [2] [%] | Activity (Escherichia coli) | Activity (Micrococcus luteus) | Activity (Candida albicans)
1 | CCCCC(=O)[C@H](C)/C=C(\C)[C@H](O)[C@H](C)/C=C/C=C/CC[C@@H](O)CC1=C(C)C(=O)C(C)(O)O1 (stereo partly specified) | 45 | 73 | inactive | inactive | inactive
2 | CCCCC(=O)O[C@H](C)/C=C(\C)[C@H](O)[C@H](C)/C=C/C=C/CC[C@@H](O)CC1=C(C)C(=O)C(C)(O)O1 (stereo partly specified) | 22 | 33 | inactive | inactive | inactive
3 | CC1=C(C[C@H](O)CC/C=C/C=C/[C@@H](C)[C@@H](O)/C(C)=C/[C@@H](C)O)OC(C)(O)C1=O (stereo partly specified) | 9 |  |  |  | 
